Laboratory results: ChEMBL document CHEMBL2062417, “Biotinylated quercetin as an intrinsic photoaffinity proteomics probe for the identification of quercetin target proteins” (Bioorg Med Chem, 2011)
The source made the active and inactive calls.

Columns and labels:
[1] = target: Eukaryotic translation initiation factor 3 subunit F (Homo sapiens) (UniProt O00303); test: Binding affinity to EIF3F in human Jurkat cells at 150 uM followed by UV irradiation for 30 mins with Wood's glass filtered medium pressure mercury arc light prior to cell lysis measured after denaturing wash by LC-MS/MS based pull down assay
Outline: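 Silver-stained bands from cells irradiated before lysis were excised, destained, reduced with 10 mM DTT, alkylated with 50 mM iodoacetamide and digested with trypsin overnight. Peptides were extracted in 1% TFA/50% acetonitrile. Nano-C18 LC used a 2–50% acetonitrile gradient with 0.1% formic acid over 50 min at 260 nL/min, followed by MS/MS identification.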

Jurkat = test: Binding affinity to quercetin binding protein in human Jurkat cells at 150 uM followed by UV irradiation for 30 mins with Wood's glass filtered medium pressure mercury arc light before cell lysis measured after denaturing wash by SDS-PAGE based pull down assay
Outline: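 Jurkat cells were grown in RPMI with 10% FBS (about 15×10^6 cells) and treated 2 h with 150 μM BioQ in 3% aqueous DMSO. They were heat-shocked at 43 °C for 30 min, recovered 1 h at 37 °C, and UV-irradiated (320–400 nm, peak 365 nm, 30 min, 4 °C) before or after sonication lysis. Streptavidin-agarose capture ran 1 h. Beads were washed ≥3× with lysis buffer or 2% SDS Tris pH 7.4, boiled, run on 12% SDS-PAGE and silver-stained.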

[2] = target: Casein kinase II subunit beta (Homo sapiens) (UniProt P67870); test: Binding affinity to CK2beta at 150 uM followed by UV irradiation for 30 mins with Wood's glass filtered medium pressure mercury arc light by SDS-PAGE based pull down assay
Outline: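 CK2 (17.5–70 nM) was mixed with 150 μM BioQ in 400 μL 10 mM PBS pH 7.2 with protease inhibitors, with or without 10 mM MgCl2 and 2 μM ATP. Samples were irradiated 30 min on ice (320–400 nm, peak 365 nm) or left unirradiated. Capture was on streptavidin agarose for 1 h, with washes in lysis buffer or 2% SDS Tris buffer, then boiling, SDS-PAGE and silver staining.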

Measured: Activity

Chain of Eukaryotic translation initiation factor 3 subunit F (Homo sapiens) (O00303 whole entry): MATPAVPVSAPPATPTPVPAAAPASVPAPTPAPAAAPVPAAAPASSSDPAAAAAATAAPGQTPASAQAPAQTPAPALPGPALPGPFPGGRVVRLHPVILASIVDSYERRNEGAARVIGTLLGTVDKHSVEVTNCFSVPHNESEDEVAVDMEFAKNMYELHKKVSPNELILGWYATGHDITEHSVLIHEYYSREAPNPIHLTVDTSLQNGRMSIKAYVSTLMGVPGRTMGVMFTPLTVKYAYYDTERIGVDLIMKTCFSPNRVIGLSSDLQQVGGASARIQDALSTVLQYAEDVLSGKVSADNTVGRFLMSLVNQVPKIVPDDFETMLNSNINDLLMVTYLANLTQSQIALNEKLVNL
Chain of Casein kinase II subunit beta (Homo sapiens) (P67870 whole entry): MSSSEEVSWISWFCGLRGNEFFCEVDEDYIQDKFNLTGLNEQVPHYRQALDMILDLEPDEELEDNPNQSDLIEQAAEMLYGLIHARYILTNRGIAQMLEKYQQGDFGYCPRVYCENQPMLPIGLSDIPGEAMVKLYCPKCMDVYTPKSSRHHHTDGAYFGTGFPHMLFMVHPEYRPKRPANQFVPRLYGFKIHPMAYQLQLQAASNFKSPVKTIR

O=C(CCCC[C@@H]1SC[C@@H]2NC(=O)N[C@@H]21)NCCOCCOCCNC(=O)COc1cc(O)c2c(=O)c(O)c(-c3ccc(O)c(O)c3)oc2c1
active: [1] | Jurkat | [2]
